Read-outs that look alike come from different tables or passages of the source.

Data set [1] in a line: Pharmacokinetic study in rats after oral administration of JDR or gemcitabine. It counts as in vivo. As to conditions: male, Wistar, rat, plasma, 50 mg/kg. An outline of the steps: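 Twelve male Wistar rats (180–220 g) were fasted 12 h and randomized into two groups (n = 6). Each received one oral dose: prodrug at gemcitabine-equivalent 50 mg/kg or parent drug 50 mg/kg. Blood was drawn at 0.083–48 h (prodrug) or 0.25–24 h (parent) into heparinized THU-treated tubes and spun 3000 × g 15 min; plasma was kept at −80 °C. Analysis was UPLC–MS/MS MRM, with noncompartmental parameters.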

Data set [2] is classed as in vitro ADME, rat. As to conditions: for Concentration founded: n = 3. An outline of the steps: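 QC samples (n = 3) were spiked into THU-pretreated rat plasma at low, mid and high levels: 15, 125, 3200 ng/ml prodrug and 12, 125, 3200 ng/ml parent drug. 50 µl plasma was protein-precipitated with methanol plus didanosine IS and centrifuged. Extracts were held in the autosampler at 10 °C for 8 h before UPLC–MS/MS. Read-outs were found concentration and relative error.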

As for `Nc1ccn([C@@H]2O[C@H](CO)[C@@H](O)C2(F)F)c(=O)n1` [Gemcitabine], the highest level in data set [1] (Cmax) was 1180 ± 47.1 ng/mL. Besides, the Tmax – broadly, the time at which the peak concentration occurs – in data set [1] was 1.5 ± 0.9 h. The half-life (in general, the time in which the quantity being followed falls by half) in data set [1] is 2.61 ± 1.1 h. Besides, the RE% was −6.4% in data set [2] (autosampler rack at 10 °C for 8 h, High QC); 0.9% in data set [2] (autosampler rack at 10 °C for 8 h, Low QC); 9.1% in data set [2] (autosampler rack at 10 °C for 8 h, Mid QC); −8.9% in data set [2] (rat plasma, bench-top (20 °C for 1 h), High QC); −4.8% in data set [2] (rat plasma, bench-top (20 °C for 1 h), Low QC); 7.8% in data set [2] (rat plasma, bench-top (20 °C for 1 h), Mid QC). Further, the RE% in data set [2] (rat plasma, freezing at -80 °C for 2 months, High QC) is reported as −0.1%; in data set [2] (rat plasma, freezing at -80 °C for 2 months, Low QC) it was −2.1%; in data set [2] (rat plasma, freezing at -80 °C for 2 months, Mid QC), 4.3%; in data set [2] (rat plasma, three freeze/thaw cycles (-80 to 20 °C), High QC), −7.3%; in data set [2] (rat plasma, three freeze/thaw cycles (-80 to 20 °C), Low QC), −2.0%; in data set [2] (rat plasma, three freeze/thaw cycles (-80 to 20 °C), Mid QC) it was 7.4%. The Concentration founded in data set [2] (rat plasma, bench-top (20 °C for 1 h), High QC (added 3200.00 ng/ml)) was determined as 2915.15 ± 95.7 ng/mL; in data set [2] (rat plasma, bench-top (20 °C for 1 h), Mid QC (added 125.00 ng/ml)), 134.78 ± 1.6 ng/mL; in data set [2] (rat plasma, freezing at -80 °C for 2 months, Mid QC (added 125.00 ng/ml)), 130.38 ± 10.6 ng/mL.

The values are drawn from publication PMC7032160 (Asian Journal of Pharmaceutical Sciences, 2017).
